Laboratory results from ChEMBL document CHEMBL1134543, “A rational approach to the design of selective substrates and potent nontransportable inhibitors of the excitatory amino acid transporter EAAC1 (EAAT3). new glutamate and aspartate analogues as potential neuroprotective agents” (J Med Chem, 2001).
The source made the active and inactive calls. The rule behind the calls is not given here.

Experiments:
[1] = target: T1, Excitatory amino acid transporter 3 (Rattus norvegicus) (UniProt P51907); assay: Steady state transport rate by EAAC1 (EAAT3) in mammalian cells; format: cell-based
T1 sequence (whole entry): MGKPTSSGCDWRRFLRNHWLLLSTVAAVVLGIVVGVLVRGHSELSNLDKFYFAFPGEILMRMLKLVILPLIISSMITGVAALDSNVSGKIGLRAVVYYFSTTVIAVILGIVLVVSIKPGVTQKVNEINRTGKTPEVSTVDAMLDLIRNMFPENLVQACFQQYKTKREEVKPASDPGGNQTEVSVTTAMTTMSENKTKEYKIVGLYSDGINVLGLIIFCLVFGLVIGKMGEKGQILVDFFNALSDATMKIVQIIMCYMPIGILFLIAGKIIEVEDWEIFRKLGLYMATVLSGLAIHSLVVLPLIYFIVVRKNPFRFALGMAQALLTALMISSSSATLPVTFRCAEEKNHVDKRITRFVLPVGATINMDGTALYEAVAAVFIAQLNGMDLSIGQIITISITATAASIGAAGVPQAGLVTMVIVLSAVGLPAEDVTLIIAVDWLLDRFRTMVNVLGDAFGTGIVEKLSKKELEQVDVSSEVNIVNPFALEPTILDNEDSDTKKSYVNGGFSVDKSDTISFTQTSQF
Summary of the method: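 Whole-cell currents from EAAC1-expressing mammalian cells (intracellular SCN-, Vm 0 mV, pH 7.4, 22 °C). Steady-state KS is taken from concentration dependence. Imax ratio is the current at saturating test compound relative to the current at saturating (1 mM) L-glutamate.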

[2] = target: Glutamate receptor ionotropic, kainate; assay: Binding affinity towards Ionotropic glutamate receptor kainate by displacement of [3H]-kainic acid radioligand; format: protein-complex assay
[3] = target: T2, Glutamate receptor ionotropic, AMPA (Rattus norvegicus, UniProt P19490+P19491+P19492+P19493); assay: Binding affinity towards AMPA receptor by displacement of [3H]AMPA radioligand; format: protein-complex assay
[4] = target: Glutamate NMDA receptor; assay: Binding affinity towards NMDA receptor by displacement of [3H]CGP-39653 radioligand.; format: protein-complex assay
[5] = target: T3, Excitatory amino acid transporter 3 (Rattus norvegicus, UniProt P51907); assay: Inhibitory activity against EAAC1 (EAAT3) in presence of 20 uM L-glutamic acid in mammalian cells; format: cell-based
T3 sequence (P51907 whole entry): T1 sequence (whole entry)

[6] = target: T3, Excitatory amino acid transporter 3; assay: Inhibitory activity against EAAC1 (EAAT3) in absence of L-glutamic acid in mammalian cells; format: cell-based
[7] = target: Glutamate receptor ionotropic, kainate (Rattus norvegicus) (UniProt P22756+Q01812+P42260+P42264+Q63273); assay: Binding affinity towards Ionotropic glutamate receptor kainate by displacement of [3H]-kainic acid radioligand; Not active; format: protein-complex assay
[8] = target: Glutamate receptor ionotropic, AMPA (Rattus norvegicus) (UniProt P19491+P19492+P19493+P19490); assay: Binding affinity towards AMPA receptor by displacement of [3H]-AMPA radioligand; Not active; format: protein-complex assay
[9] = target: Glutamate NMDA receptor (Rattus norvegicus) (UniProt P35439+Q00959+Q00960+Q00961+Q62645+Q8VHN2+Q9R1M7); assay: Binding affinity towards NMDA receptor by displacement of [3H]CGP-39653 radioligand; Not active; format: protein-complex assay
[10] = target: T2, Glutamate receptor ionotropic, AMPA; assay: Binding affinity towards AMPA receptor by displacement of [3H]AMPA radioligand.; format: protein-complex assay
[11] = target: T3, Excitatory amino acid transporter 3; assay: Inhibitory activity against EAAC1 (EAAT3) in presence of 20 uM L-glutamic acid.
[12] = target: T3, Excitatory amino acid transporter 3; assay: Inhibitory activity against EAAC1 (EAAT3) in absence of L-glutamic acid.

Compound	Ks [1]	Ki [2]	Ki [4]	NA [7]	NA [8]	NA [9]	further results
N[C@@H](CCC1=N[C@H](C(=O)O)CO1)C(=O)O	730 µM	14 µM	9 µM				Ki [3]: 103 µM
O=C(O)[C@H]1N=C(c2ccccc2)O[C@@H]1C(=O)O				inactive	inactive	inactive	Ki [5]: 42 µM; Ki [6]: 14 µM
N[C@@H](CCc1nc(C(=O)O)co1)C(=O)O	100 µM	8 µM	3 µM				Ki [10]: 41 µM
N[C@@H](CC1=N[C@H](C(=O)O)CO1)C(=O)O	31 µM			inactive	inactive	inactive	
O=C(O)c1nc(-c2ccccc2)oc1C(=O)O				inactive	inactive	inactive	Ki [11]: 530 µM; Ki [12]: 75 µM
N[C@@H](CCC(=O)O)C(=O)O	5.1 µM						
